Values after ≈ are worked out from the molar mass of the structure shown. Active and inactive are the calls of the source. The calls are words filed in the database; no cut-off is given here.
What was measured:
[1] = system: Escherichia coli str. K-12 substr. DH10B; assay: Ratio of Kcat to Kinact for Escherichia coli DH10B beta-lactamase KPC-2
[2] = system: Escherichia coli str. K-12 substr. DH10B; assay: Inhibition of Escherichia coli DH10B beta-lactamase KPC-2 assessed as residual activity at 25 to 200 uM after 24 hrs by diode array spectrophotometry
[3] = system: Escherichia coli str. K-12 substr. DH10B; assay: Ratio of Kinact to Km for Escherichia coli DH10B beta-lactamase KPC-2
[4] = system: Escherichia coli str. K-12 substr. DH10B; assay: Km for Escherichia coli DH10B beta-lactamase KPC-2
[5] = system: Escherichia coli str. K-12 substr. DH10B; assay: Inhibition of Escherichia coli DH10B beta-lactamase KPC-2 at 0.025 mM by UVD spectroscopy
[6] = system: Escherichia coli str. K-12 substr. DH10B; assay: Inhibition of Escherichia coli DH10B beta-lactamase KPC-2 assessed as residual activity at 25 to 200 uM after 24 hrs by diode array spectrophotometry; values are per cent of control
[7] = system: Escherichia coli str. K-12 substr. DH10B; assay: Inhibition of Escherichia coli DH10B beta-lactamase KPC-2 assessed as residual activity at 25 to 200 uM after 72 hrs by diode array spectrophotometry
Klebsiella pneumoniae = assay: Antimicrobial activity against Klebsiella pneumoniae 1534 harboring beta lactamase KPC-2 by CLSI method; format: functional
Method in brief: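 […] agar dilution MICs per CLSI, using a Steers replicator spotting 10^4 CFU per spot. For clavulanic acid and sulbactam, ampicillin was fixed at 50 mg/liter while inhibitor was increased. Piperacillin-tazobactam was tested at 8:1. Test inhibitors were held at 4 mg/liter while piperacillin, imipenem or cefotaxime was increased.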

Escherichia coli [8] = assay: Antimicrobial activity against Escherichia coli DH10B harboring beta lactamase KPC-2 by CLSI method; settings: K-12 DH10B
Escherichia coli [9] = assay: Antimicrobial activity against Escherichia coli DH10B by CLSI method; settings: K-12 DH10B
[10] = system: Escherichia coli str. K-12 substr. DH10B; assay: Ratio of Kcat to Km for Escherichia coli DH10B beta-lactamase KPC-2
Method in brief: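 Steady-state assay on a diode array spectrophotometer with 10 nM purified KPC-2 and substrates at 5–200 μM, in 10 mM PBS pH 7.4 at room temperature. Spontaneous imipenem hydrolysis was subtracted. Vmax and Km came from a nonlinear least-squares Michaelis-Menten fit.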

[11] = (§1) Activity at Escherichia coli DH10B beta-lactamase KPC-2 by diode array spectrophotometry; set-up: species or system Escherichia coli str. K-12 substr. DH10B
[12] = system: Escherichia coli str. K-12 substr. DH10B; assay: as §1

| SMILES | kcat/kinact [1] | kinact/Km [3] [M⁻¹ s⁻¹] | Km [4] [µM] | MIC (Klebsiella pneumoniae) [µg/mL] | MIC (Escherichia coli [8]) [µg/mL] | MIC (Escherichia coli [9]) [µg/mL] | kcat/Km [10] [µM/s] | Ki [11] [µM] | kcat [12] [s⁻¹] | also measured |
| --- | --- | --- | --- | --- | --- | --- | --- | --- | --- | --- |
| CC1(C)[C@H](C(=O)O)N2C(=O)C[C@H]2S1(=O)=O | 1000 | 1200 | 135 |  |  |  |  |  |  | Activity [2]: 50% |
| C[C@]1(Cn2ccnn2)[C@H](C(=O)O)N2C(=O)C[C@H]2S1(=O)=O | 500 | 2500 | 78.5 |  |  |  |  |  |  | Activity [2]: 50% |
| O=C(O)C1=CSC2/C(=C\c3cc4n(n3)CSC4)C(=O)N12 (stereo not given) | 250 | 180000 | 0.06 |  |  |  |  |  |  | inhibition [5]: Active; residual activity [6]: 20% |
| O=C(O)[C@H]1/C(=C/CO)O[C@@H]2CC(=O)N21 | 2500 | 3600 | 8.4 |  |  |  |  |  |  | Activity [7]: 5% |
| CC1(C)S[C@@H]2[C@H](NC(=O)[C@H](N)c3ccccc3)C(=O)N2[C@H]1C(=O)O [AMPICILLIN] |  |  |  | 8190 (≈ 23400 µM) | 4100 (≈ 11700 µM) | 1 (≈ 2.86 µM) |  |  |  |  |
| CO/N=C(\C(=O)N[C@@H]1C(=O)N2C(C(=O)O)=C(COC(C)=O)CS[C@H]12)c1csc(N)n1 [CEFOTAXIME] |  |  |  | 16 (≈ 35.1 µM) | 8 (≈ 17.6 µM) | 0.06 (≈ 0.132 µM) | 0.6 | 120 | 78 |  |
| C[C@@H](O)[C@H]1C(=O)N2C(C(=O)O)=C(SCCNC=N)C[C@H]12 [IMIPENEM ANHYDROUS] |  |  |  | 8 (≈ 26.7 µM) | 8 (≈ 26.7 µM) |  | 1 | 19 | 19 |  |
| O=C(Cc1cccs1)N[C@@H]1C(=O)N2C(C(=O)O)=C(/C=C/c3ccc([N+](=O)[O-])cc3[N+](=O)[O-])CS[C@H]12 [NITROCEFIN] |  |  |  |  |  |  | 6.4 | 5 | 30 |  |
| CCN1CCN(C(=O)N[C@@H](C(=O)N[C@@H]2C(=O)N3[C@@H]2SC(C)(C)[C@@H]3C(=O)O)c2ccccc2)C(=O)C1=O [PIPERACILLIN] |  |  |  | 1020 (≈ 1980 µM) | 1020 (≈ 1980 µM) | 2 (≈ 3.86 µM) | 1.1 | 16 | 17 |  |

From ChEMBL document CHEMBL1212801, “Inhibitor resistance in the KPC-2 beta-lactamase, a preeminent property of this class A beta-lactamase” (Antimicrob Agents Chemother, 2010)
